Data: paper PMC7004090 (Clinical Pharmacology in Drug Development, 2019)

How the values were obtained:
Assay type in all cases: in vivo, human
[1] = Plasma teriparatide acetate pharmacokinetics after subcutaneous injection
Summary of the method: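 Vials were reconstituted in saline at use. 28.2 μg was given sc into the abdomen; 56.5 μg sc into the upper arm, in Cohort 1 with saline at the other site. Plasma was drawn pre-dose and at 0.25–6 h post-dose on days 1 and 36, frozen, and assayed centrally by IRMA (LLOQ 21.46 pg/mL). Noncompartmental parameters; values below LLOQ set to zero for means; arithmetic mean ± SD.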

[2] = system: bone turnover markers (P1NP, OC, serum NTX, CTX, urine NTX); test: Changes in trough values of bone turnover markers; details: for GMRs (trough to baseline) of serum P1NP and serum OC: 6 weeks, then steady until day 43; for GMRs (trough to baseline) of serum NTX, serum CTX, and urine NTX: after the 6-week treatments
Summary of the method: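 Healthy postmenopausal women received sc synthetic human PTH 1-34 or saline placebo for 6 weeks. Markers were sampled pre-dose on days 1, 8, 15, 22, 29 and 36 and on day 43. Serum P1NP and CTX were measured by ECLIA, OC by IRMA, serum and urine NTX by ELISA; CTX only on days 1, 8, 29 and 43. Samples were assayed centrally. GMR of log-transformed trough to baseline, with 95% CI, by ANOVA per group.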

[3] = system: healthy Japanese postmenopausal women; test: Safety: incidence of adverse events; details: 6 weeks, n = 20
Summary of the method: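 Randomized, single-blind, saline placebo-controlled trial in healthy Japanese postmenopausal women, with sc dosing for 6 weeks. Adverse events came from self-report, interviews or other tests, with onset, severity, seriousness, outcome and drug relationship recorded. Coding used MedDRA v17.1 preferred terms. Vital signs, 12-lead ECG, haematology, blood biochemistry and urinalysis were also monitored.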

[4] = Cohort 1 BIW: 28.2 μg twice weekly sc, intervals 3, 4 days
[5] = Cohort 1 QW: 56.5 μg once weekly sc
[6] = Cohort 2 BIW: 28.2 μg twice weekly sc, intervals 2, 5 days

For CC[C@H](C)[C@H](NC(=O)[C@H](CCC(=O)O)NC(=O)[C@H](CO)NC(=O)[C@@H](NC(=O)[C@@H](N)CO)C(C)C)C(=O)N[C@@H](CCC(N)=O)C(=O)N[C@@H](CC(C)C)C(=O)N[C@@H](CCSC)C(=O)N[C@@H](Cc1cnc[nH]1)C(=O)N[C@@H](CC(N)=O)C(=O)N[C@@H](CC(C)C)C(=O)NCC(=O)N[C@@H](CCCCN)C(=O)N[C@@H](Cc1cnc[nH]1)C(=O)N[C@@H](CC(C)C)C(=O)N[C@@H](CC(N)=O)C(=O)N[C@@H](CO)C(=O)N[C@@H](CCSC)C(=O)N[C@@H](CCC(=O)O)C(=O)N[C@@H](CCCN=C(N)N)C(=O)N[C@H](C(=O)N[C@@H](CCC(=O)O)C(=O)N[C@@H](Cc1c[nH]c2ccccc12)C(=O)N[C@@H](CC(C)C)C(=O)N[C@@H](CCCN=C(N)N)C(=O)N[C@@H](CCCCN)C(=O)N[C@@H](CCCCN)C(=O)N[C@@H](CC(C)C)C(=O)N[C@@H](CCC(N)=O)C(=O)N[C@@H](CC(=O)O)C(=O)N[C@H](C(=O)N[C@@H](Cc1cnc[nH]1)C(=O)N[C@@H](CC(N)=O)C(=O)N[C@@H](Cc1ccccc1)C(=O)O)C(C)C)C(C)C [teriparatide], the Tmax ([1]; human, plasma, sc, 28.2 ug) was ≤ 60 min, the half-life ([1]; human, plasma, sc, 28.2 ug) was 44.3 ± 6.12 min and the “accumulation of teriparatide acetate in plasma” value ([1]; multiple dosing of once-weekly 56.5 μg, 6 weeks) was “no accumulation”. The “AUCinf and Cmax relative to the once-weekly 56.5-μg group” value ([1]; twice-weekly 28.2-μg groups) was “approximately half”, the “accumulation in the plasma” value ([1]; twice-weekly 28.2-μg injection treatment, regardless of dosing intervals, 6 weeks) was “not observed” and the “GMRs (trough to baseline) of serum P1NP and serum OC” value ([2]; all 3 twice-weekly 28.2-μg groups) was “similarly increased to day 29 or day 36”. The “GMRs (trough to baseline) of serum NTX, serum CTX, and urine NTX” value ([2]; all twice-weekly 28.2-μg groups) was “did not increase”, the “GMRs (trough to baseline) of serum P1NP and serum OC” value ([2]; once-weekly 56.5-μg group) was “similarly increased to day 29 or day 36” and the “GMRs (trough to baseline) of serum NTX, serum CTX, and urine NTX” value ([2]; once-weekly 56.5-μg group) was “did not increase”. The Abdominal pain [3, 4] was 0 (0.0) number of subjects (%), the “Adverse events, Total” value [3, 4] was 12 (60.0) number of subjects (%) and the Alanine aminotransferase increased [3, 4] was 0 (0.0) number of subjects (%). For the same molecule, the Arthralgia [3, 4] was 0 (0.0) number of subjects (%), the Aspartate aminotransferase increased [3, 4] was 0 (0.0) number of subjects (%) and the Blood pressure decreased [3, 4] was 0 (0.0) number of subjects (%). The Chest discomfort [3, 4] was 0 (0.0) number of subjects (%), the Constipation [3, 4] was 0 (0.0) number of subjects (%) and the Dizziness [3, 4] was 1 (5.0) number of subjects (%). For the same molecule, the Dyspepsia [3, 4] was 1 (5.0) number of subjects (%), the Feeling abnormal [3, 4] was 0 (0.0) number of subjects (%) and the Fractured coccyx [3, 4] was 1 (5.0) number of subjects (%). For the same molecule, the Gamma-glutamyltransferase increased [3, 4] was 0 (0.0) number of subjects (%), the Headache [3, 4] was 5 (25.0) number of subjects (%) and the Injection site erythema [3, 4] was 2 (10.0) number of subjects (%). The Malaise [3, 4] was 2 (10.0) number of subjects (%), the Nasopharyngitis [3, 4] was 0 (0.0) number of subjects (%) and the Nausea [3, 4] was 9 (45.0) number of subjects (%). For the same molecule, the Pruritus [3, 4] was 0 (0.0) number of subjects (%), the Rash [3, 4] was 0 (0.0) number of subjects (%) and the Somnolence [3, 4] was 0 (0.0) number of subjects (%). For the same molecule, the Vomiting [3, 4] was 4 (20.0) number of subjects (%), the Abdominal pain [3, 5] was 0 (0.0) number of subjects (%) and the “Adverse events, Total” value [3, 5] was 18 (90.0) number of subjects (%). The Alanine aminotransferase increased [3, 5] was 2 (10.0) number of subjects (%), the Arthralgia [3, 5] was 1 (5.0) number of subjects (%) and the Aspartate aminotransferase increased [3, 5] was 1 (5.0) number of subjects (%). For the same molecule, the Blood pressure decreased [3, 5] was 1 (5.0) number of subjects (%), the Chest discomfort [3, 5] was 0 (0.0) number of subjects (%) and the Constipation [3, 5] was 1 (5.0) number of subjects (%). For the same molecule, the Dizziness [3, 5] was 3 (15.0) number of subjects (%), the Dyspepsia [3, 5] was 0 (0.0) number of subjects (%) and the Feeling abnormal [3, 5] was 0 (0.0) number of subjects (%). The Fractured coccyx [3, 5] was 0 (0.0) number of subjects (%), the Gamma-glutamyltransferase increased [3, 5] was 1 (5.0) number of subjects (%) and the Headache [3, 5] was 15 (75.0) number of subjects (%). For the same molecule, the Injection site erythema [3, 5] was 2 (10.0) number of subjects (%), the Malaise [3, 5] was 4 (20.0) number of subjects (%) and the Nasopharyngitis [3, 5] was 0 (0.0) number of subjects (%). The Nausea [3, 5] was 18 (90.0) number of subjects (%), the Pruritus [3, 5] was 0 (0.0) number of subjects (%) and the Rash [3, 5] was 0 (0.0) number of subjects (%). For the same molecule, the Somnolence [3, 5] was 1 (5.0) number of subjects (%), the Vomiting [3, 5] was 14 (70.0) number of subjects (%) and the Abdominal pain [3, 6] was 1 (5.0) number of subjects (%). For the same molecule, the “Adverse events, Total” value [3, 6] was 12 (60.0) number of subjects (%), the Alanine aminotransferase increased [3, 6] was 0 (0.0) number of subjects (%) and the Arthralgia [3, 6] was 0 (0.0) number of subjects (%). For the same molecule, the Aspartate aminotransferase increased [3, 6] was 0 (0.0) number of subjects (%).
